Data: ChEMBL document CHEMBL1146567, “Isolation and structure of ruprechstyril from Ruprechtia tangarana” (2003)
Converted amounts (≈) assume the structure as drawn. The source made the active and inactive calls. The rule behind the calls is not given here.

Legend:
P388 = assay: Cytotoxicity against mouse P388 cells; type: functional
Micrococcus luteus [1] = assay: Antimicrobial activity against Micrococcus luteus by broth microdilution susceptibility assay; type: functional
Summary of the method: (§1)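 Broth microdilution susceptibility testing; the value recorded is the minimum inhibitory concentration of growth, given in μg/mL, and sometimes reported as a range.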

Enterococcus faecalis [2] = assay: Antimicrobial activity against Enterococcus faecalis by broth microdilution susceptibility assay; type: functional; summary of the method: as §1
Enterobacter cloacae = assay: Antimicrobial activity against Enterobacter cloacae up to 64 ug/mL by broth microdilution susceptibility assay; type: functional, organism-based
Summary of the method: (§2)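 Broth microdilution susceptibility testing. Growth inhibition read-out is reported as the minimum inhibitory concentration, in μg/mL.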

Candida albicans = assay: Antimicrobial activity against Candida albicans up to 64 ug/mL by broth microdilution susceptibility assay; type: functional, organism-based; summary of the method: as §2
Staphylococcus aureus = assay: Antimicrobial activity against Staphylococcus aureus up to 64 ug/mL by broth microdilution susceptibility assay; type: functional, organism-based; summary of the method: as §2
Enterococcus faecalis [3] = assay: Antimicrobial activity against Enterococcus faecalis up to 64 ug/mL by broth microdilution susceptibility assay; type: functional, organism-based; summary of the method: as §2
Streptococcus pneumoniae = assay: Antimicrobial activity against Streptococcus pneumoniae up to 64 ug/mL by broth microdilution susceptibility assay; type: functional, organism-based; summary of the method: as §2
[4] = system: Stenotrophomonas maltophilia; assay: Antimicrobial activity against Stenotrophomonas maltophilia up to 64 ug/mL by broth microdilution susceptibility assay; type: functional, organism-based; summary of the method: as §2
Escherichia coli = assay: Antimicrobial activity against Escherichia coli up to 64 ug/mL by broth microdilution susceptibility assay; type: functional, organism-based; summary of the method: as §2
Neisseria gonorrhoeae = assay: Antimicrobial activity against Neisseria gonorrhoeae up to 64 ug/mL by broth microdilution susceptibility assay; type: functional, organism-based; summary of the method: as §2
Cryptococcus neoformans = assay: Antimicrobial activity against Cryptococcus neoformans up to 64 ug/mL by broth microdilution susceptibility assay; type: functional, organism-based; summary of the method: as §2
Micrococcus luteus [5] = assay: Antimicrobial activity against Micrococcus luteus up to 64 ug/mL by broth microdilution susceptibility assay; type: functional, organism-based; summary of the method: as §2

| SMILES | EC50 (P388; read-out: ED50 (the source's name)) [µg/mL] | MIC (Micrococcus luteus [1]) [µg/mL] | MIC (Enterococcus faecalis [2]) [µg/mL] | Activity (Enterobacter cloacae) | Activity (Candida albicans) | Activity (Staphylococcus aureus) | Activity (Enterococcus faecalis [3]) | Activity (Streptococcus pneumoniae) | Activity (P388) | Activity [4] | Activity (Escherichia coli) | Activity (Neisseria gonorrhoeae) | Activity (Cryptococcus neoformans) | Activity (Micrococcus luteus [5]) |
| --- | --- | --- | --- | --- | --- | --- | --- | --- | --- | --- | --- | --- | --- | --- |
| COC(=O)[C@]12Oc3ccc(-c4ccc5c(c4O)C(=O)C4=C(O)C[C@@H](C)[C@H](O)[C@@]4(C(=O)OC)O5)c(O)c3C(=O)C1=C(O)C[C@@H](C)[C@@H]2O [SECALONIC ACID A] | 3.5 (≈ 5.48 µM) | 4 (≈ 6.26 µM) | 32 (≈ 50.1 µM) | – | – | – | – | – | – | – | – | – | – | – |
| COc1cc(C)c2c(=O)c3c(O)cc(OC)cc3oc2c1 | – | – | – | inactive | inactive | inactive | inactive | inactive | inactive | inactive | inactive | inactive | inactive | inactive |
| COC(=O)c1cc(O)cc(OC)c1Oc1cc(C)cc(O)c1C(=O)OC | – | – | – | inactive | inactive | inactive | inactive | inactive | inactive | inactive | inactive | inactive | inactive | inactive |
| CCCCCc1cc2cc(OC)cc(O)c2c(=O)[nH]1 | – | – | – | inactive | inactive | inactive | inactive | inactive | inactive | inactive | inactive | inactive | inactive | inactive |
| COc1c(OC)c2oc(=O)c3cc(O)c(OC)c4oc(=O)c(c1O)c2c43 | – | – | – | inactive | inactive | inactive | inactive | inactive | inactive | inactive | inactive | inactive | inactive | inactive |
| COc1cc(C)c(C(=O)Oc2cc(C)c(C(=O)O)c(OC)c2)c(O)c1 | – | – | – | inactive | inactive | inactive | inactive | inactive | inactive | inactive | inactive | inactive | inactive | inactive |
| CC[C@H](/C=C/[C@@H](C)[C@H]1CC[C@H]2[C@@H]3CC=C4C[C@@H](O)CC[C@]4(C)[C@H]3CC[C@]12C)C(C)C | – | – | – | – | – | – | – | – | inactive | – | – | – | – | – |
